Assay results reported in paper PMC5812400 (ESMO Open, 2018).
“Also recorded” adds a separate entry of the source.

System: adult patients with advanced non-haematological malignancies
Assay: Safety and tolerability
Format: in vivo, human
Procedure, shortened: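 Patients on milled oral capsules, fasted, in 28-day cycles. AEs and SAEs recorded from first dose through 30 days after last dose. Graded by NCI CTCAE v4.03 and coded to MedDRA v19.0. Relatedness to study drug judged by investigator.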

CC(C)n1nc(-c2ccc3oc(N)nc3c2)c2c(N)ncnc21 [TAK-228, Sapanisertib]
Drug-related AE: Dry mouth (QW 20 mg (n=7)): 0 n (%) | Drug-related AE: Fatigue (QW 20 mg (n=7)): 3 (43) n (%) | Drug-related AE: Hyperglycaemia (QW 20 mg (n=7)): 0 n (%) | Drug-related AE: Nausea (QW 20 mg (n=7)): 4 (57) n (%) | Drug-related AE: Pruritus (QW 20 mg (n=7)): 0 n (%) | Drug-related AE: Rash (maculopapular) (QW 20 mg (n=7)): 0 n (%) | Drug-related AE: Stomatitis (QW 20 mg (n=7)): 0 n (%) | Drug-related AE: Vomiting (QW 20 mg (n=7)): 2 (29) n (%) | Drug-related SAE (QW 20 mg (n=7)): 0 n (%) | Drug-related grade ≥3 AE (QW 20 mg (n=7)): 2 (29) n (%) | Grade ≥3 AE (QW 20 mg (n=7)): 5 (71) n (%) | Grade ≥3 AE: Abdominal pain (QW 20 mg (n=7)): 1 (14) n (%) | Grade ≥3 AE: Anaemia (QW 20 mg (n=7)): 1 (14) n (%) | Grade ≥3 AE: Diarrhoea (QW 20 mg (n=7)): 1 (14) n (%) | Grade ≥3 AE: Hypercalcaemia (QW 20 mg (n=7)): 0 n (%) | Grade ≥3 AE: Hyperglycaemia (QW 20 mg (n=7)): 0 n (%) | Grade ≥3 AE: Hypophosphataemia (QW 20 mg (n=7)): 0 n (%) | Grade ≥3 AE: Hypotension (QW 20 mg (n=7)): 2 (29) n (%) | Grade ≥3 AE: Nausea (QW 20 mg (n=7)): 1 (14) n (%) | Grade ≥3 AE: Vomiting (QW 20 mg (n=7)): 1 (14) n (%) | On-study deaths (QW 20 mg (n=7)): 0 n (%) | SAE (QW 20 mg (n=7)): 4 (57) n (%) | AE resulting in TAK-228 discontinuation (QW 30 mg (n=13)): 3 (23) n (%) | Drug-related AE (QW 30 mg (n=13)): 11 (85) n (%) | Drug-related AE: Asthaenia (QW 30 mg (n=13)): 0 n (%) | Drug-related AE: Decreased appetite (QW 30 mg (n=13)): 2 (15) n (%) | Drug-related AE: Dehydration (QW 30 mg (n=13)): 0 n (%) | Drug-related AE: Diarrhoea (QW 30 mg (n=13)): 2 (15) n (%) | Drug-related AE: Dry mouth (QW 30 mg (n=13)): 1 (8) n (%) | Drug-related AE: Fatigue (QW 30 mg (n=13)): 6 (46) n (%) | Drug-related AE: Hyperglycaemia (QW 30 mg (n=13)): 3 (23) n (%) | Drug-related AE: Nausea (QW 30 mg (n=13)): 5 (39) n (%) | Drug-related AE: Pruritus (QW 30 mg (n=13)): 1 (8) n (%) | Drug-related AE: Rash (maculopapular) (QW 30 mg (n=13)): 2 (15) n (%) | Drug-related AE: Stomatitis (QW 30 mg (n=13)): 2 (15) n (%) | Drug-related AE: Vomiting (QW 30 mg (n=13)): 7 (54) n (%) | Drug-related SAE (QW 30 mg (n=13)): 2 (15) n (%) | Drug-related grade ≥3 AE (QW 30 mg (n=13)): 4 (31) n (%) | Grade ≥3 AE (QW 30 mg (n=13)): 7 (54) n (%) | Grade ≥3 AE: Abdominal pain (QW 30 mg (n=13)): 1 (8) n (%) | Grade ≥3 AE: Anaemia (QW 30 mg (n=13)): 1 (8) n (%) | Grade ≥3 AE: Hypercalcaemia (QW 30 mg (n=13)): 2 (15) n (%) | Grade ≥3 AE: Hyperglycaemia (QW 30 mg (n=13)): 3 (23) n (%) | Grade ≥3 AE: Hypophosphataemia (QW 30 mg (n=13)): 1 (8) n (%) | Grade ≥3 AE: Hypotension (QW 30 mg (n=13)): 0 n (%) | Grade ≥3 AE: Nausea (QW 30 mg (n=13)): 1 (8) n (%) | Grade ≥3 AE: Vomiting (QW 30 mg (n=13)): 1 (8) n (%) | On-study deaths (QW 30 mg (n=13)): 1 (8) n (%) | SAE (QW 30 mg (n=13)): 6 (46) n (%) | AE resulting in TAK-228 discontinuation (QW Total (n=20)): 3 (15) n (%) | Drug-related AE (QW Total (n=20)): 16 (80) n (%) | Drug-related AE: Asthaenia (QW Total (n=20)): 1 (5) n (%) | Drug-related AE: Decreased appetite (QW Total (n=20)): 3 (15) n (%) | Drug-related AE: Dehydration (QW Total (n=20)): 1 (5) n (%) | Drug-related AE: Diarrhoea (QW Total (n=20)): 6 (30) n (%) | Drug-related AE: Dry mouth (QW Total (n=20)): 1 (5) n (%) | Drug-related AE: Fatigue (QW Total (n=20)): 9 (45) n (%) | Drug-related AE: Hyperglycaemia (QW Total (n=20)): 3 (15) n (%) | Drug-related AE: Nausea (QW Total (n=20)): 9 (45) n (%) | Drug-related AE: Pruritus (QW Total (n=20)): 1 (5) n (%) | Drug-related AE: Rash (maculopapular) (QW Total (n=20)): 2 (10) n (%) | Drug-related AE: Stomatitis (QW Total (n=20)): 2 (10) n (%) | Drug-related AE: Vomiting (QW Total (n=20)): 9 (45) n (%) | Drug-related SAE (QW Total (n=20)): 2 (10) n (%) | Drug-related grade ≥3 AE (QW Total (n=20)): 6 (30) n (%) | Grade ≥3 AE (QW Total (n=20)): 12 (60) n (%) | Grade ≥3 AE: Abdominal pain (QW Total (n=20)): 2 (10) n (%) | Grade ≥3 AE: Anaemia (QW Total (n=20)): 2 (10) n (%) | Grade ≥3 AE: Diarrhoea (QW Total (n=20)): 1 (5) n (%) | Grade ≥3 AE: Hypercalcaemia (QW Total (n=20)): 2 (10) n (%) | Grade ≥3 AE: Hyperglycaemia (QW Total (n=20)): 3 (15) n (%) | Grade ≥3 AE: Hypophosphataemia (QW Total (n=20)): 1 (5) n (%) | Grade ≥3 AE: Hypotension (QW Total (n=20)): 2 (10) n (%) | Grade ≥3 AE: Nausea (QW Total (n=20)): 2 (10) n (%) | Grade ≥3 AE: Vomiting (QW Total (n=20)): 2 (10) n (%) | On-study deaths (QW Total (n=20)): 1 (5) n (%) | SAE (QW Total (n=20)): 10 (50) n (%) | Asthaenic conditions, patients (QW arm): 60% | Drug-related AE of any grade: diarrhoea (QW arm): 30% | Drug-related AE of any grade: fatigue (QW arm): 45% | Drug-related AE of any grade: nausea (QW arm): 45% | Drug-related AE of any grade: vomiting (QW arm): 45% | Grade ≥3 AE: Abdominal pain (QW arm): 10% | Grade ≥3 AE: Anaemia (QW arm): 10% | Grade ≥3 AE: Hypercalcaemia (QW arm): 10% | Grade ≥3 AE: Hyperglycaemia (QW arm): 15% | Grade ≥3 AE: Hypotension (QW arm): 10% | Grade ≥3 AE: Nausea (QW arm): 10% | Grade ≥3 AE: Vomiting (QW arm): 10% | SAEs, patients (QW arm): 50% | Patients experiencing AEs (TAK-228 QD arm): 100% | Patients with drug-related AEs (TAK-228 QD arm): 94% | Patients experiencing AEs (TAK-228 QW arm): 95% | Patients with drug-related AEs (TAK-228 QW arm): 80% | AEs of interest (hyperglycaemia, rash, renal insufficiency, mucosal inflammation and asthaenic conditions), patients (all treatment arms): ≥ 10% | Most commonly reported drug-related AEs (fatigue, diarrhoea and nausea), patients (treatment period, across all treatment arms): ≥ 25% | On-study deaths and relatedness to study drugs (whole study, all arms): Three on-study deaths occurred, all considered unrelated to study drugs; also recorded: Three deaths occurred during the study, one in each treatment arm; none were considered related to study drugs
